Assay results of several laboratories.
Lines come from different studies, so protocols differ.
Methionyl-tRNA synthetase, putative: Methionyl-tRNA synthetase, putative (Trypanosoma brucei brucei, UniProt Q38C91)
PHIP BD2: PHIP, BD2 (Homo sapiens, UniProt Q8WWQ0)
SLC10A2: Ileal sodium/bile acid cotransporter (SLC10A2, Homo sapiens, UniProt Q12908)
PIP4K2A: Phosphatidylinositol 5-phosphate 4-kinase type-2 alpha (PIP4K2A, Homo sapiens, UniProt P48426)
BRD9: Bromodomain-containing protein 9 (BRD9, Homo sapiens, UniProt Q9H8M2)
STK35: Serine/threonine-protein kinase 35 (STK35, Homo sapiens, UniProt Q8TDR2)
SETD7: Histone-lysine N-methyltransferase SETD7 (SETD7, Homo sapiens, UniProt Q8WTS6)
ACVR2A: Activin receptor type-2A (ACVR2A, Homo sapiens, UniProt P27037)

Compound | target | test | system | conditions | measurement | value
CN(CCNCc1cc(Cl)cc(Cl)c1)c1nc2nc(Cl)ccc2[nH]1 | Methionyl-tRNA synthetase, putative | thermal stability, DSF | – | 100 µM | ΔTm | 18.4 °C
C[S+]([O-])c1ccc(-c2nc(-c3ccncc3)c(-c3ccc(F)cc3)[nH]2)cc1 (stereo not drawn) | PHIP BD2 | thermal stability, DSF | – | 10 µM | ΔTm | 1.14 °C
CC(C(=O)O)c1cccc(C(=O)c2ccccc2)c1 (stereo not drawn) | SLC10A2 | transporter uptake, inhibitor, radiometric | – | 1 mM | inhibition | 44%
Cc1cc(NC(=O)c2cccc3cc(-c4cccc5[nH]nc(N)c45)ccc23)ccc1F | PIP4K2A | enzyme activity, inhibitor | – | 0.1 µM | activity vs control | 98%
C[C@@H]1C[C@H]2[C@@H]3CCC4=CC(=O)C=C[C@]4(C)[C@@]3(F)[C@@H](O)C[C@]2(C)[C@@]1(O)C(=O)CO | SLC10A2 | transporter uptake, inhibitor, radiometric | – | 1 mM | inhibition | < 10%
Oc1ccc(-c2nc(-c3ccncc3)c(-c3ccc(F)cc3)[nH]2)cc1 | BRD9 | thermal stability, DSF | – | 10 µM | ΔTm | 0.31 °C
CCOC(=O)[C@](CC)(CCCS(=O)(=O)CCOCCOCCNC(=O)OC(C)(C)C)NC(=O)c1ccc(C2CC2)c(Cc2ccc(F)cc2)n1 | Cannabinoid receptor 2 (CNR2, Homo sapiens, UniProt P34972) | cAMP, agonist | – | – | Emax | 89%
CC(=O)N[C@H]1CSSC[C@@H](C(=O)N[C@@H](Cc2c[nH]c3ccccc23)C(N)=O)NC(=O)[C@H](Cc2ccccc2)NC(=O)[C@H](CCCNC(=N)N)NC1=O | Melanocortin receptor 5 (MC5R, Homo sapiens, UniProt P33032) | cAMP, agonist | HEK293 | 3 min | Emax | 0%
Nc1nc(NC2CC2)c2ncn([C@H]3C=C[C@@H](CO)C3)c2n1 | SLC10A2 | transporter uptake, inhibitor, radiometric | – | 1 mM | inhibition | 13.1%
O=C(Cc1cc(Cl)cc(Cl)c1)N1CCCC(c2nc3cc(Cl)c(F)cc3[nH]2)C1 (stereo not drawn) | Methionyl-tRNA synthetase, putative | thermal stability, DSF | – | 100 µM | ΔTm | 7 °C
NS(=O)(=O)c1ccc(Nc2nc(-c3ccc(F)cc3)c3ccccc3n2)cc1 | BRD9 | binding, competition with immobilised ligand | – | 1 µM | remaining binding | 81%
Cc1cnc(NC2CCOCC2)nc1-n1cnc(C(=O)NC(CN)c2cc(F)cc(Cl)c2)c1 (stereo not drawn) | PIP4K2A | enzyme activity, inhibitor, radiometric | – | 1 µM | remaining activity | 102%
Nc1ncnc2occ(-c3ccc(NC(=O)Nc4cc(C(F)(F)F)ccc4F)cc3)c12 | STK35 | cell-free assay, inhibitor | – | 20 µM | remaining signal | 1.6%
CN1CCN(c2ccc([N+](=O)[O-])cc2NC(=O)c2ccccc2)CC1 | WD repeat-containing protein 5 (WDR5, Homo sapiens, UniProt P61964) | thermal stability, DSF | – | 100 µM | ΔTm | 3.8 °C
O=C(O)C1=CC(=C(c2ccc(O)c(C(=O)O)c2)c2ccc(O)c(C(=O)O)c2)C=CC1=O | SETD7 | cell-free assay | – | 10 µM | inhibition | 100%
CN1CCC2(CC1)NC(=O)c1c(c3ccc(Cl)c(Cl)c3n1C)C2C#N (racemic) | ACVR2A | thermal stability, DSF | – | 10 µM | ΔTm | 0.4 °C
Cc1ccc(C(=O)Nc2ccc(CN3CCN(C)CC3)c(C(F)(F)F)c2)cc1C#Cc1cnc2cccnn12 | Cyclin-dependent kinase-like 3 (CDKL3, Homo sapiens, UniProt Q8IVW4) | enzyme activity | – | 23.5 nM | remaining activity | 26%
Cn1c2c(c3ccc(Cl)c(Cl)c31)C(C#N)C1(CCN(C(=O)OC(C)(C)C)CC1)NC2=O (racemic) | ACVR2A | thermal stability, DSF | – | 10 µM | ΔTm | 0 °C
Cc1cnc(Nc2ccc(OCCN3CCCC3)cc2)nc1Nc1cccc(S(=O)(=O)NC(C)(C)C)c1 | PHIP BD2 | thermal stability, DSF | – | 10 µM | ΔTm | 0.6 °C
O=c1oc2c(O)c(O)cc3c(=O)oc4c(O)c(O)cc1c4c23 | SETD7 | cell-free assay | – | 10 µM | inhibition | 20%
COc1cc(Cl)c(C(=O)N[C@@H](CN[C@H]2CC[C@@H](N)CC2)Cc2ccc(C#N)cc2)cc1-c1ccc(CN[C@H](C)c2ccc(C)cc2)o1 | STK35 | enzyme activity, inhibitor | – | 1 µM | remaining activity | 98%
